The values below come from article PMC3517154 (ChemMedChem, 2011).

A word on the IC50: it is the point on the concentration scale where inhibition reaches its midpoint. One may read the EC50 as the concentration at which the effect is half-maximal.

The target of test [1] is T1, PPARγ LBD (Homo sapiens, UniProt P37231).
T1 sequence (P37231 238-503 limits assumed): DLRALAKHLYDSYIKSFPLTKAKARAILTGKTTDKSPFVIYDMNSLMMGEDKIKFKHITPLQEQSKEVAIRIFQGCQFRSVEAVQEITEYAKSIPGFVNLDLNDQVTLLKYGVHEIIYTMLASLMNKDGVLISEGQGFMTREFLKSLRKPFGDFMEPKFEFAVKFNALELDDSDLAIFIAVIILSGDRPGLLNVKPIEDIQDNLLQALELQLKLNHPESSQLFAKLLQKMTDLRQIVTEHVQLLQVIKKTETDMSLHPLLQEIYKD
Put plainly: Fluorescence polarization. The test is classed as binding. To be noted: read-out: FP Assay IC50; recombinant PPARγ LBD, 5 nM Fluoromone Green ligand, 25°C, 2 hours. The gist of the method:
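Competitive FP binding run per kit instructions. 20 ng recombinant PPARγ LBD plus 5 nM Fluoromone Green probe, mixed with an equal volume of screening buffer holding DMSO or test compound. Incubated 2 h at 25°C. Polarization read at 485 nm excitation and 535 nm emission. Rosiglitazone used as positive competitor. IC50 from dose-response curve fit.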

The target in test [2] is T2, PPARγ (Homo sapiens, UniProt P37231).
T2 sequence (P37231 1-505): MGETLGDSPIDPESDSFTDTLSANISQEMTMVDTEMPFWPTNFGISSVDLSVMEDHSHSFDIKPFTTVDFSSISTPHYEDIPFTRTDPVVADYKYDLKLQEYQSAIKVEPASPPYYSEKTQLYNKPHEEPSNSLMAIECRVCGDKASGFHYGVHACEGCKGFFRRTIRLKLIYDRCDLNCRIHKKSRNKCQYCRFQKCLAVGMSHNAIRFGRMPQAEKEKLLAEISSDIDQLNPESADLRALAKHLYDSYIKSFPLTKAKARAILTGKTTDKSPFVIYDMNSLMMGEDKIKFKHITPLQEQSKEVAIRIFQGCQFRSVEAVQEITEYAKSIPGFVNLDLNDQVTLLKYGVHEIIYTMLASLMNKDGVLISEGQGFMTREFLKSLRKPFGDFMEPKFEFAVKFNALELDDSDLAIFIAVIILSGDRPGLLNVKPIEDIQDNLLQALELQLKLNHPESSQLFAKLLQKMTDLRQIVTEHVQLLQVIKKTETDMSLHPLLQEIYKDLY
Put plainly: Cell-based PPARγ transactivation assay. To be noted: for Maximal efficacy: compared to the reference full agonist (2, MRL20); for EC50: read-out: Cell-based EC50, Cos-1 cells, 3xPPRE luciferase reporter, full-length PPARγ, 24 h, dose-response. The gist of the method:
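Cos-1 cells, trypsinized, bulk reverse-transfected 24 h (FuGene6, lipid:DNA 3:1; DMEM + 10% FBS) with 1.5 μg 3xPPRE luciferase reporter plus 1.5 μg full-length PPARγ (pSport6). Replated at 10,000 cells/well, 4 h at 37°C, 5% CO2. Ten-point serial dilution, 5 μM – 200 pM, in triplicate, then 24 h. One-step luciferase reagent, luminescence read. Activity taken as fold over DMSO. Partial and full agonist controls, DMSO negative. EC50 from curve fit.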
Background: A reporter such as luciferase makes a cellular process visible.

In the case of `COc1ccc(-c2nn(-c3ccccc3)cc2/C=C2/SC(=S)N(CCC(=O)O)C2=O)c(C)c1` [Compound 3], the IC50 in test [1] was 152 nM. In test [2], the Maximal efficacy worked out at 44.41% and the EC50 was determined as 283 nM.
`CCn1cnc2c1c(=O)n(Cc1cccc([N+](=O)[O-])c1)c(=O)n2Cc1ccccc1` [Compound 4]: the half-inhibitory concentration (IC50) in test [1] came out at 173 nM. Besides, in test [2], the Maximal efficacy was 64.11% and the EC50 worked out at 181 nM.
For `CC(=O)N1N=C(c2ccccc2)CC1c1cn(Cc2ccccc2)c2ccccc12` (stereo not drawn) [Compound 5], in that order: 2000 nM, 44.71% and 1200 nM.
For `CCOc1ccc2nc(N3C(=O)C(O)=C(C(=O)c4ccco4)C3c3ccco3)sc2c1` (stereo not drawn) [Compound 6], in that order: 3000 nM, 37.04% and 1200 nM.
The like results for `COc1ccc2nc(N3C(=O)C(O)=C(C(=O)c4ccco4)C3c3ccc(C)o3)sc2c1` (stereo not drawn) [Compound 7] were, in that order, 5000 nM, 41.14% and 5000 nM.
Consider `Cc1ccc2nc(N3C(=O)C(O)=C(C(=O)c4ccc(C)o4)C3c3ccco3)sc2c1` (stereo not drawn) [Compound 8], for which, in test [1], the IC50 was 22000 nM. Further, in test [2], the Maximal efficacy is listed as 45.76% and the 50% effective concentration (EC50) came to 18000 nM.
